Assay results: ChEMBL document CHEMBL2150940, “Mechanism-based design, synthesis and biological studies of N⁵-substituted tetrahydrofolate analogs as inhibitors of cobalamin-dependent methionine synthase and potential anticancer agents” (Eur J Med Chem, 2012)

Legend:
Dihydrofolate reductase = target: T1, Dihydrofolate reductase (Homo sapiens, UniProt P00374); assay: Inhibition of human recombinant DHFR using dihydrofolate as substrate by spectrophotometric analysis
T1 sequence (P00374 whole entry): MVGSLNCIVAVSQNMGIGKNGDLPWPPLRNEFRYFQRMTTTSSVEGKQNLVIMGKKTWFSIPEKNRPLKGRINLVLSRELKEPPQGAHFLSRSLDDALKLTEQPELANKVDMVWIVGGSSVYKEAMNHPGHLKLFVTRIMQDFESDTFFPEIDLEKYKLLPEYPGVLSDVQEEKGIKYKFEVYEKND
In short: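 Recombinant human DHFR was followed spectrophotometrically in 0.1 mM dihydrofolate, 0.3 mM NADPH and 100 mM KCl, pH 7.5, at 32 °C.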

Methionine synthase = Methionine synthase (Homo sapiens, UniProt Q99707); assay: Inhibition of methionine synthase in human HL60 cells using L-homocysteine as substrate incubated for 3 hrs prior to substrate addition measured after 10 mins spectrophotometric analysis; format: cell-based, HL-60
Methionine synthase, sequence (Q99707 whole entry): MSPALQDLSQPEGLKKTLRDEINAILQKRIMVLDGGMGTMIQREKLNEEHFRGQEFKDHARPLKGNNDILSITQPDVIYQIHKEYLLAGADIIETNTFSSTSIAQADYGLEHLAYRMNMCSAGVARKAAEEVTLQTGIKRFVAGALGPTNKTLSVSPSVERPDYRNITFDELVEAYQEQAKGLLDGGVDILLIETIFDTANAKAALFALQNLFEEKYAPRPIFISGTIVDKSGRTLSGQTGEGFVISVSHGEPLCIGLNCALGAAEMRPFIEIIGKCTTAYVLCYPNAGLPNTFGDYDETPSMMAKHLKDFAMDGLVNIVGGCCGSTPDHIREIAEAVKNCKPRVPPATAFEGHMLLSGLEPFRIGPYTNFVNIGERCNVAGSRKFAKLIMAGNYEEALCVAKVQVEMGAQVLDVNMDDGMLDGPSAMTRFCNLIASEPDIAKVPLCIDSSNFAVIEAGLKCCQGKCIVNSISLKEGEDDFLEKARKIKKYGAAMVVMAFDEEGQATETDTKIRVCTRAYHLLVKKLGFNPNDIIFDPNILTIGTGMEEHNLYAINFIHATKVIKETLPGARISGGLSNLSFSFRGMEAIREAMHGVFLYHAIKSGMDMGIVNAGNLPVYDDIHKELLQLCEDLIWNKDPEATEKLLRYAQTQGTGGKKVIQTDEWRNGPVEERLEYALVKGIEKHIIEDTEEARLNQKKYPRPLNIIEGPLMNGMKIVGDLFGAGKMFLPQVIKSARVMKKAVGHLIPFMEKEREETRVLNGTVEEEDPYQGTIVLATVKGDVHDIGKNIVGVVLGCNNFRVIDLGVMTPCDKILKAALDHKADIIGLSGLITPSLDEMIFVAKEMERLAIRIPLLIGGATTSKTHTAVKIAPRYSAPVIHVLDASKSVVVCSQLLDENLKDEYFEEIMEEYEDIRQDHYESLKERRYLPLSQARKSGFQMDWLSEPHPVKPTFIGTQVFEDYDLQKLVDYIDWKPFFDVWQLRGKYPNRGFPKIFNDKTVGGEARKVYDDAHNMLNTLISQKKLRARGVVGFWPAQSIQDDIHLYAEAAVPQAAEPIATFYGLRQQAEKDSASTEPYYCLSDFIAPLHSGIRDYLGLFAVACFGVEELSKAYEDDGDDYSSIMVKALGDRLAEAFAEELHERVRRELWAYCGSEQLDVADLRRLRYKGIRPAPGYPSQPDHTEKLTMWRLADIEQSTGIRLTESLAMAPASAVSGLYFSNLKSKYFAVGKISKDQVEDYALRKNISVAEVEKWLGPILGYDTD
In short: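 HL60 cells (1 × 10⁶/well) were serum-starved, then exposed 3 h to varied compound concentrations, lysed in HEPES pH 7.5 buffer and cleared at 4 °C. Lysate was mixed with potassium phosphate pH 7.2, DTT, 5-methyltetrahydrofolate, SAM and hydroxocobalamin (stock levels given) and preincubated 5 min at 37 °C. L-homocysteine started a 10 min 37 °C reaction. HCl/formic acid stop at 80 °C 10 min; A350 read.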

BGC-823 = assay: Antiproliferative activity against human BGC823 cells after 48 hrs; format: functional, cell-based; details: BGC-823, 48 h
In short: (§1)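 Cells kept in RPMI-1640 with 10% fetal bovine serum, penicillin (100 units mL⁻¹) and streptomycin at 37 °C in humidified 5% CO₂. Exponentially growing cells were exposed to a range of compound concentrations for 48 h. Growth inhibition was read by MTT and SRB assays. Values are means of three independent experiments.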

HeLa = assay: Antiproliferative activity against human HeLa cells after 48 hrs; format: functional, cell-based; in short: as §1
Bel-7402 = assay: Antiproliferative activity against human Bel7402 cells after 48 hrs; format: functional, cell-based; details: Bel-7402, 48 h; in short: as §1
SK-OV-3 [1] = assay: Antiproliferative activity against human SKOV3 cells after 48 hrs; format: functional, cell-based; details: SK-OV-3, 48 h; in short: as §1
KB = assay: Antiproliferative activity against human KB cells after 48 hrs; format: functional, cell-based; in short: as §1
SK-OV-3 [2] = assay: Ratio of MTX IC50 to compound IC50 for human SKOV3 cells; format: functional

SMILES	IC50 (Dihydrofolate reductase) [µM]	IC50 (Methionine synthase) [µM]	IC50 (BGC-823) [µM]	IC50 (HeLa) [µM]	IC50 (Bel-7402) [µM]	IC50 (SK-OV-3 [1]) [µM]	IC50 (KB) [µM]	Ratio IC50 (SK-OV-3 [2])
C=CCN1c2c(N)nc(N)nc2CCC1CN(C)c1ccc(C(=O)N[C@@H](CCC(=O)O)C(=O)O)cc1 (some centres undefined)	0.42	> 100	2.09	0.227	61.5	0.573	> 100	
Nc1nc(N)c2c(n1)CCC(CNc1ccc(C(=O)N[C@@H](CCC(=O)O)C(=O)O)cc1)N2 (mixture of isomers)		87.9				0.24	> 100	
CN(CC1CCc2nc(N)nc(N)c2N1C=O)c1ccc(C(=O)N[C@@H](CCC(=O)O)C(=O)O)cc1 (some centres undefined)	0.032	8.11	6.9	6	65.2	> 100	> 130	
CC(=O)N(CC1CCc2nc(N)nc(N)c2N1C=O)c1ccc(C(=O)N[C@@H](CCC(=O)O)C(=O)O)cc1 (some centres undefined)	> 100	1.73	27	41.6	12.3	34.6	20	
Nc1nc(N)c2c(n1)CCC1CN(c3ccc(C(=O)N[C@@H](CCC(=O)O)C(=O)O)cc3)CN21 (some centres undefined)	0.8	66.4	0.18	0.13	64.7	37.4	> 100	
Nc1nc(N)c2nc(CNc3ccc(C(=O)N[C@@H](CCC(=O)O)C(=O)O)cc3)ccc2n1	0.018	> 100	0.01	0.003	18.3	0.01	2.7	
Cc1ccc(S(=O)(=O)N2c3c(N)nc(N)nc3CCC2CN(C)c2ccc(C(=O)N[C@@H](CCC(=O)O)C(=O)O)cc2)cc1 (some centres undefined)	1.07	55	0.289	0.434	0.325	0.45	0.336	
Nc1nc(N)c2c(n1)CCC(CNc1ccc(C(=O)N[C@@H](CCC(=O)O)C(=O)O)cc1Br)N2CC(Br)CBr (some centres undefined)		1.43				0.042	> 100	1.4
C=CCN(CC1CCc2nc(N)nc(N)c2N1CC=C)c1ccc(C(=O)N[C@@H](CCC(=O)O)C(=O)O)cc1 (some centres undefined)		15.9				50.2	6.72	
CN(Cc1cnc2nc(N)nc(N)c2n1)c1ccc(C(=O)N[C@@H](CCC(=O)O)C(=O)O)cc1 [METHOTREXATE]						0.06	20.9	
CC(=O)N(CC1CCc2nc(N)nc(N)c2N1)c1ccc(C(=O)N[C@@H](CCC(=O)O)C(=O)O)cc1 (mixture of isomers)	0.033	> 100	> 100	> 100	> 100	> 100	31.1	
C=CCN1c2c(N)nc(N)nc2CCC1CNc1ccc(C(=O)N[C@@H](CCC(=O)O)C(=O)O)cc1 (some centres undefined)		27.8				0.87	> 100	
CN(CC1CCc2nc(N)nc(N)c2N1)c1ccc(C(=O)N[C@@H](CCC(=O)O)C(=O)O)cc1 (mixture of isomers)	0.033	> 100						
C=CCN1c2c(N)nc(N)nc2CCC1CNc1ccc(C(=O)N[C@@H](CCC(=O)O)C(=O)O)cc1Br (some centres undefined)		21				> 100	> 100	
